From ChEMBL document CHEMBL4138186, “Synthesis and bio-evaluation of indole-chalcone based benzopyrans as promising antiligase and antiproliferative agents” (Eur J Med Chem, 2018) come the findings set out here.

The test system of one assay is HepG2. In words: Antiproliferative activity against human HepG2 cells at 10 uM after 48 hrs by MTT assay. The assay is classed as functional, cell-based. A digest of the protocol: (§1)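 Cells seeded and allowed to adhere overnight, then given compound from 10 mM DMSO stock; DMSO alone as vehicle control. Grown 48 h, MTT (5 mg/ml) added for 3 h, formazan dissolved in DMSO, absorbance read at 590 nm. % inhibition = (A control − A treated)/A control × 100; three independent biological replicates. Single-point screen at 10 μM; IC50 from three independent experiments.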
A general note: Formazan colour is commonly taken as a measure of viable cells.

For the next assay, the system named is DLD-1. The assay is described as follows: Antiproliferative activity against human DLD1 cells at 10 uM after 48 hrs by MTT assay. The assay is classed as functional, cell-based. A digest of the protocol:
as §1

The subject of the next assay is 4T1 (Mus musculus). The assay is described as follows: Antiproliferative activity against mouse 4T1 cells at 10 uM after 48 hrs by MTT assay.
Assay [1] deals with DNA ligase 1 (Homo sapiens) (UniProt P18858). The assay is described as follows: Inhibition of human Lig1 at 10 uM using double strand nicked DNA as substrate after 30 mins in presence of ATP by acrylamide-based fluorescence-assay. A digest of the protocol:
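Cy3-labelled nicked duplex (52-mer annealed to 25- and 27-mers; 1 pmol) with purified hLigI (0.2 pmol) in 50 mM Tris-Cl pH 7.5, 10 mM MgCl2, 0.25 mg/mL BSA, 100 mM NaCl, 500 µM ATP. Compound at 10 μM; 30 min at 37 °C. Stopped with formamide/EDTA; ligated and unligated strands separated on 7 M urea/12% denaturing gel. Triplicate.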

The next assay relates to HeLa. In words: Antiproliferative activity against human HeLa cells at 10 uM after 48 hrs by MTT assay. The class given is functional, cell-based. A digest of the protocol: as §1
The next assay concerns MDA-MB-231. In words: Antiproliferative activity against human MDA-MB-231 cells at 10 uM after 48 hrs by MTT assay. The assay is classed as functional, cell-based. A digest of the protocol:
as §1

The subject of the next assay is DNA. The assay is described as follows: Binding affinity to Escherichia coli pUC18 DNA assessed as protection against DNase1-mediated cleavage at 500 uM preincubated for 30 mins followed by DNase1 addition measured after 5 mins by 1% agarose gel based UV-transilluminator analysis. The assay is classed as nucleic-acid assay. The essentials:
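Linearized pUC18 plasmid DNA (100 ng) incubated with compound (250, 500, 700 μM) or controls (doxorubicin 100 μM; DAPI, methyl green, ampicillin 500 μM) for 30 min at 37 °C in ligation-like buffer. DNase I 0.0025 U added for 5 min at 37 °C, stopped with urea/EDTA buffer, resolved on 1% agarose and imaged under UV.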

Active and inactive are the calls of the source. No cut-off for these calls is given here.

Sequence of DNA ligase 1 (Homo sapiens) (P18858 whole entry): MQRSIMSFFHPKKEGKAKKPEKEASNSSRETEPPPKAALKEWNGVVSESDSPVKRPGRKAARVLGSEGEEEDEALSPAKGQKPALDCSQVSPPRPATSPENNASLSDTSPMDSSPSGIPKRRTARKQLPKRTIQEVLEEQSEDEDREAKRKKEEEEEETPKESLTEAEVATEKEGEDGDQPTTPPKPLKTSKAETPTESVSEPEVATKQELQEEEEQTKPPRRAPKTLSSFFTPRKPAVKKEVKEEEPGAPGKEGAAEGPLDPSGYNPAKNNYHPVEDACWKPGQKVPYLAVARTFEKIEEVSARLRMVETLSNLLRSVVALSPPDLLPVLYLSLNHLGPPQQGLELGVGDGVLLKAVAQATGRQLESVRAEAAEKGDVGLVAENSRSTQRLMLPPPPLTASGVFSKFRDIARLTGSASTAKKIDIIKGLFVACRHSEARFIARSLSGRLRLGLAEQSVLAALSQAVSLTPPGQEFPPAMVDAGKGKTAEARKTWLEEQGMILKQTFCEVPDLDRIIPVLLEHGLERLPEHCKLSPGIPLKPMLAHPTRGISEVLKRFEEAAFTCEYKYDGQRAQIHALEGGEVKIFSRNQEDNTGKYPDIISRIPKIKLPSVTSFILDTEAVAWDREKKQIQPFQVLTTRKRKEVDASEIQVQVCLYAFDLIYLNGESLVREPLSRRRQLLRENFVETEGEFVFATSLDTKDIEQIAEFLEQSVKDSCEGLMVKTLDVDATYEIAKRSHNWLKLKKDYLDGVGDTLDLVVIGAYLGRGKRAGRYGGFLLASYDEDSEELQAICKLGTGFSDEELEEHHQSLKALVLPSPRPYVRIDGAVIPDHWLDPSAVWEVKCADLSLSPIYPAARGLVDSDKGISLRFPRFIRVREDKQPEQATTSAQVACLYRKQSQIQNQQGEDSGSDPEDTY

What is called inhibition is the percentage by which the read-out fell short of the control. For `Cc1cc(/C=C/C(=O)c2cccs2)cc2c1OC(N)=C(C#N)C2c1c(C)[nH]c2ccccc12` (stereo not drawn), the outcome in the assay on HepG2, with DLD-1, in the assay on 4T1 (Mus musculus), in the assay with HeLa and in the assay with MDA-MB-231 was Active. For the same molecule, in assay [1], the inhibition was above 45%.

With `Cc1ccc(C(=O)/C=C/c2cc3c(c(C(C)(C)C)c2)OC(N)=C(C#N)C3c2c(C)[nH]c3ccccc23)cc1` (stereo not drawn), in assay [1], the inhibition is below 20%.

In the case of `COc1ccc(C(=O)/C=C/c2cc3c(c(C(C)(C)C)c2)OC(N)=C(C#N)C3c2c(C)[nH]c3ccccc23)cc1` (stereo not drawn), the inhibition in assay [1] is below 20%.

With `CCC(C)c1cc(/C=C/C(=O)c2cc(OC)c(OC)c(OC)c2)cc2c1OC(N)=C(C#N)C2c1c(C)[nH]c2ccccc12` (stereo not drawn), in assay [1], the inhibition was below 20%.

With `COc1ccc2[nH]c(C)c(C3C(C#N)=C(N)Oc4c3cc(/C=C/C(=O)c3ccc(C)cc3)cc4C(C)(C)C)c2c1` (stereo not drawn), in assay [1], the inhibition is above 45%.

As to `COc1ccc2[nH]c(C)c(C3C(C#N)=C(N)Oc4c(C(C)C)cc(/C=C/C(=O)c5cccs5)cc43)c2c1` (stereo not drawn), the outcome in the assay with HepG2, in the assay on DLD-1, in the assay with 4T1 (Mus musculus), in the assay with HeLa and with MDA-MB-231 was Active. The inhibition in assay [1] was below 20%.

Regarding `COc1ccc(C(=O)/C=C/c2cc3c(c(C(C)(C)C)c2)OC(N)=C(C#N)C3c2c(C)[nH]c3ccc(Cl)cc23)cc1` (stereo not drawn), the inhibition in assay [1] was above 50%.

Consider `COc1cc(C(=O)/C=C/c2cc3c(c(C(C)(C)C)c2)OC(N)=C(C#N)C3c2c(C)[nH]c3ccccc23)cc(OC)c1OC` (stereo not drawn), for which the inhibition in assay [1] is below 20%.

As to `Cc1[nH]c2ccccc2c1C1C(C#N)=C(N)Oc2c(C(C)C)cc(/C=C/C(=O)c3cccs3)cc21` (stereo not drawn), the result in the assay with HepG2, in the assay with DLD-1, with 4T1 (Mus musculus), in the assay with HeLa and in the assay on MDA-MB-231 was Active. Besides, the inhibition in assay [1] was below 20%.

As for `Cc1ccc(C(=O)/C=C/c2cc3c(c(C(C)(C)C)c2)OC(N)=C(C#N)C3c2c(C)[nH]c3ccc(Cl)cc23)cc1` (stereo not drawn), in assay [1], the inhibition was above 50%.

For the molecule `CC1(C)S[C@@H]2[C@H](NC(=O)[C@H](N)c3ccccc3)C(=O)N2[C@H]1C(=O)O`, in the assay on DNA, the result was inactive.

`Cc1[nH]c2ccccc2c1C1C(C#N)=C(N)Oc2c1cc(/C=C/C(=O)c1ccc(Cl)cc1)cc2C(C)(C)C` (stereo not drawn): in assay [1], the inhibition was above 50%.

As to `COc1ccc2[nH]c(C)c(C3C(C#N)=C(N)Oc4c3cc(/C=C/C(=O)c3cccs3)cc4C(C)(C)C)c2c1` (stereo not drawn), the outcome in the assay with HepG2, in the assay with DLD-1, with 4T1 (Mus musculus), in the assay on HeLa and with MDA-MB-231 was Active. Besides, the inhibition in assay [1] is below 20%.
